Data as given in ChEMBL document CHEMBL3286328, “Characterization of proapoptotic compounds from the bark of Garcinia oblongifolia” (J Nat Prod, 2014).
Active and inactive are the calls of the source. The rule behind the calls is not given here.

Key:
[1] = Cytotoxicity against human HeLaC3 sensor cells assessed as decrease in YFP/CFP emission ratio within 72 hrs by FRET assay; assay type: functional, HeLa C3
Summary of the method: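 HeLa-C3 cells stably express a CFP–DEVD linker–YFP FRET caspase-3 sensor. Cells were seeded at 7500 per well, and after 12−16 h a background-subtracted baseline was read (excitation 440 nm; emission 486 nm CFP, 535 nm YFP). Compound at 10 μM was added in fresh medium, with 0.1% DMSO vehicle and 500 nM paclitaxel as positive control. Plates were read repeatedly for up to 72 h. An active compound lowers the YFP/CFP ratio to 3 or below.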

HeLa [2] = assay: Cytotoxicity against human HeLa cells assessed as decrease in cell viability at 10 uM after 72 hrs by MTT assay; assay type: functional
Summary of the method: (§1)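 HeLa cells were exposed to compound at 10 μM for 72 h. Vehicle was medium with 0.1% DMSO; paclitaxel (500 nM) was the positive control. MTT (5 mg/mL stock in PBS) was added for 2 h at 37 °C. Crystals were dissolved in 10% SDS/0.01 M HCl for 24 h at 37 °C, and OD was read at 595 nm. Viability at 0 h was set to 100. Three independent experiments.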

HeLa [3] = assay: Induction of apoptosis in human HeLa cells assessed as morphological and condensed or fragmented DNA at 10 uM after 72 hrs by Hoechst 33342 staining in presence of z-VAD-fmk; assay type: functional, cell-based
Summary of the method: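 HeLa cells were treated with compound (10 μM) alone or with zVAD-fmk (50 μM) for 72 h. Controls were medium with 0.1% DMSO, with or without zVAD-fmk. Cells were stained with Hoechst 33342, washed three times with PBS, and imaged by phase contrast and fluorescence microscopy for cell and nuclear morphology.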

HeLa [4] = assay: Cytotoxicity against human HeLa cells assessed as decrease in cell viability after 72 hrs by MTT assay; assay type: functional, cell-based
Summary of the method: (§2)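 For each cell line, 3000 cells per well were cultured overnight, then given fresh medium with compound. Each compound was tested at ≥7 concentrations in a 3-fold dilution series, with a final DMSO-stock dilution of at least 1000-fold. After 72 h, viability was read by MTT (OD 595 nm). Inhibition was calculated as 1 − [(T72 − C0)/(C72 − C0)] against the 0.1% DMSO control and fitted sigmoidally versus log concentration. Values are mean ± SD, n = 3.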

MDA-MB-435 = assay: Cytotoxicity against human MDA-MB-435 cells assessed as decrease in cell viability after 72 hrs by MTT assay; assay type: functional, cell-based; details: MDA-MB-435, 72 h; summary of the method: as §2
HepG2 = assay: Cytotoxicity against human HepG2 cells assessed as decrease in cell viability after 72 hrs by MTT assay; assay type: functional, cell-based; details: HepG2, 72 h; summary of the method: as §2
MCF7 [5] = assay: Cytotoxicity against human MCF7 cells assessed as decrease in cell viability after 72 hrs by MTT assay; assay type: functional, cell-based; details: MCF7, 72 h; summary of the method: as §2
MCF7 [6] = assay: Cytotoxicity against human MCF7 cells overexpressing HER2 assessed as decrease in cell viability after 72 hrs by MTT assay; assay type: functional, cell-based; details: MCF7, 72 h; summary of the method: as §2
HCT-116 = assay: Cytotoxicity against human HCT116 cells assessed as decrease in cell viability after 72 hrs by MTT assay; assay type: functional, cell-based; details: HCT-116, 72 h; summary of the method: as §2
[7] = Cytotoxicity against human HCT15 cells assessed as decrease in cell viability after 72 hrs by MTT assay; assay type: functional, cell-based; details: HCT-15, 72 h; summary of the method: as §2
HeLa [8] = assay: Cytotoxicity against human HeLa cells assessed as decrease in cell viability at 10 uM after 72 hrs by MTT assay relative to control; assay type: functional; summary of the method: as §1
HeLa [9] = assay: Induction of apoptosis in human HeLa cells assessed as caspase-3 activation at 10 uM after 24 hrs; assay type: functional, cell-based
Summary of the method: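 HeLa cells were treated for 24 h with compound (10 μM), against 0.1% DMSO vehicle; the positive control was UV for 3 min, harvested after 6 h. Lysates were made in Tris pH 7.5/Triton buffer with protease inhibitors. A sample of 50 μg protein was incubated with Ac-DEVD-AMC in HEPES pH 7.5 buffer for 1 h at 37 °C in the dark. Fluorescence was read at 355/460 nm and expressed as net reading per μg protein.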

Compound	Ratio [1]	viability at 10 µM (HeLa [2])	Activity (HeLa [3])	IC50 (HeLa [4])	IC50 (MDA-MB-435)	IC50 (HepG2)	IC50 (MCF7 [5])	IC50 (MCF7 [6])	IC50 (HCT-116)	IC50 [7]	fold change (FC) (HeLa [8])	Activity (HeLa [9])
CC1(C)C=Cc2cc3c(=O)c4c(O)cc(O)cc4oc3c(O)c2O1	3	50%	inactive	4.9 µM	3.9 µM	10.1 µM	11700 nM	34.4 µM	4.7 µM	5.1 µM	–	–
CC(C)=CCC/C(C)=C/C[C@@H]1C[C@]2(CC=C(C)C)C(=O)[C@@](CC=C(C)C)(C(=O)C(C(=O)c3cccc(O)c3)=C2O)[C@@]1(C)CCC=C(C)C [GARCICOWIN B]	3	50%	inactive	10.8 µM	12.6 µM	6.2 µM	10800 nM	19.1 µM	6 µM	9.6 µM	–	–
COc1cc(O)c2c(=O)c3ccc(O)c(O)c3oc2c1CCC(C)(C)O [NIGROLINEAXANTHONE T]	3	50%	inactive	4.7 µM	9 µM	4.8 µM	3000 nM	3.8 µM	3.7 µM	2.4 µM	–	–
CC(C)=CCC/C(C)=C/C[C@H]1C(C)(C)[C@@]2(CC=C(C)C)C(=O)c3c(oc4cc(O)c(O)cc4c3=O)[C@](CC=C(C)C)(C2=O)C1(C)C [OBLONGIFOLIN F]	3	50%	inactive	4.2 µM	16.5 µM	7.7 µM	3000 nM	5.1 µM	2.9 µM	4.9 µM	>30	Active
CC(C)=CCC/C(C)=C/C[C@@H]1C(C)(C)[C@@]2(CC=C(C)C)C(=O)c3c(oc4cc(O)c(O)cc4c3=O)[C@](CC=C(C)C)(C2=O)C1(C)C [OBLONGIFOLIN G]	3	50%	inactive	3.9 µM	16.5 µM	7.7 µM	2600 nM	2.9 µM	2.9 µM	4 µM	>30	Active
